Calls of active or inactive are those of the source. The rule behind the calls is not given here.
How the values were obtained:
[1] = target: Cyclin-dependent kinase-like 3 (Homo sapiens) (UniProt Q8IVW4); assay: Inhibition of CDKL3 (unknown origin) assessed as remaining activity at 1 uM by Kinome scan method relative to control
How it was run: (§1)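 Active-site-dependent competition-binding profiling (KINOMEscan) at 1 μM against a 468-kinase panel; compound supplied from a 10 mM DMSO stock. Read-out is ctrl% = (test signal − positive control signal)/(negative control signal − positive control signal) × 100. DMSO is the negative control (100%) and a control compound the positive control (0%). Lower ctrl% means tighter binding.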

[2] = target: Serine/threonine-protein kinase TAO2 (Homo sapiens, UniProt Q9UL54); assay: Inhibition of TAOK2 (unknown origin) in presence of ATP by enzymatic assay
[3] = system: Mast/stem cell growth factor receptor Kit (Homo sapiens), P10721 [V559D,T670I]; assay: Inhibition of KIT V559D/T670I mutant (unknown origin) assessed as remaining activity at 1 uM by Kinome scan method relative to control
[4] = target: Non-receptor tyrosine-protein kinase TYK2 (Homo sapiens, UniProt P29597); assay: Inhibition of TYK2 JH1domain-catalytic (unknown origin) in presence of ATP by enzymatic assay
[5] = system: HepG2; assay: Inhibition of Flag-tagged MST1 D109A mutant (unknown origin) in human HepG2 cells assessed as MOB1 phosphorylation level at 0.3 to 10 uM by immunoblot analysis; format: cell-based; conditions: dose 0.3-10 µM
[6] = target: Tyrosine-protein kinase BTK (Homo sapiens) (UniProt Q06187); assay: Inhibition of BTK (unknown origin) assessed as remaining activity at 1 uM by Kinome scan method relative to control
How it was run: (§2)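 Active-site-dependent competition-binding (KINOMEscan) panel of 468 kinases, test compound at 1 μM (from a 10 mM DMSO stock). Read-out is ctrl% = (test signal − positive control signal)/(negative control signal − positive control signal) × 100. DMSO is the negative control (100%) and a control compound is the positive control (0%). Lower ctrl% means tighter binding.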

[7] = target: Tyrosine-protein kinase JAK1 (Homo sapiens, UniProt P23458); assay: Inhibition of JAK1 JH1 domain (unknown origin) assessed as remaining activity at 1 uM by Kinome scan method relative to control
[8] = target: Muscle, skeletal receptor tyrosine-protein kinase (Homo sapiens) (UniProt O15146); assay: Inhibition of MUSK (unknown origin) assessed as remaining activity at 1 uM by Kinome scan method relative to control
[9] = system: Phosphatidylinositol 4,5-bisphosphate 3-kinase catalytic subunit alpha isoform (Homo sapiens), P42336 [H1047Y]; assay: Inhibition of PIK3CA H1047Y mutant (unknown origin) assessed as remaining activity at 1 uM by Kinome scan method relative to control
[10] = target: Dual specificity protein kinase CLK2 (Homo sapiens) (UniProt P49760); assay: Inhibition of CLK2 (unknown origin) assessed as remaining activity at 1 uM by Kinome scan method relative to control; how it was run: as §1
Chain of Dual specificity protein kinase CLK2 (Homo sapiens) (P49760 whole entry, looked up, canonical isoform): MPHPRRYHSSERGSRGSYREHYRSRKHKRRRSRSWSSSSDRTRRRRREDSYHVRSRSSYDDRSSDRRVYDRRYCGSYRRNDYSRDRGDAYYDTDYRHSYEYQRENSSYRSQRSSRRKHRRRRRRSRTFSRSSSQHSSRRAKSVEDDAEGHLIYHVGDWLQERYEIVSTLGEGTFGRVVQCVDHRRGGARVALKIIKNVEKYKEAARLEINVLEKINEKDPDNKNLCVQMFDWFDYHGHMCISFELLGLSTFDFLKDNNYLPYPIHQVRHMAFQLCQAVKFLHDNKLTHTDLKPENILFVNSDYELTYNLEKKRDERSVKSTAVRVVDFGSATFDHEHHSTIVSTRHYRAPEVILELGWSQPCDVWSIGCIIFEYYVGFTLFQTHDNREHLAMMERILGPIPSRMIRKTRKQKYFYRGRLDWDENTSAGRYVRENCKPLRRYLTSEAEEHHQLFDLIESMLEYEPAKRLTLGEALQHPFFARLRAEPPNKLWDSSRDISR

[11] = system: Phosphatidylinositol 4,5-bisphosphate 3-kinase catalytic subunit alpha isoform (Homo sapiens), P42336 [I800L]; assay: Inhibition of PIK3CA I800L mutant (unknown origin) assessed as remaining activity at 1 uM by Kinome scan method relative to control
[12] = target: Eukaryotic translation initiation factor 2-alpha kinase 1 (Homo sapiens) (UniProt Q9BQI3); assay: Inhibition of EIF2AK1 (unknown origin) assessed as remaining activity at 1 uM by Kinome scan method relative to control
[13] = target: Mitogen-activated protein kinase kinase kinase 10 (Homo sapiens) (UniProt Q02779); assay: Inhibition of MLK2 (unknown origin) assessed as remaining activity at 1 uM by Kinome scan method relative to control
Chain of Mitogen-activated protein kinase kinase kinase 10 (Homo sapiens) (Q02779 whole entry, looked up): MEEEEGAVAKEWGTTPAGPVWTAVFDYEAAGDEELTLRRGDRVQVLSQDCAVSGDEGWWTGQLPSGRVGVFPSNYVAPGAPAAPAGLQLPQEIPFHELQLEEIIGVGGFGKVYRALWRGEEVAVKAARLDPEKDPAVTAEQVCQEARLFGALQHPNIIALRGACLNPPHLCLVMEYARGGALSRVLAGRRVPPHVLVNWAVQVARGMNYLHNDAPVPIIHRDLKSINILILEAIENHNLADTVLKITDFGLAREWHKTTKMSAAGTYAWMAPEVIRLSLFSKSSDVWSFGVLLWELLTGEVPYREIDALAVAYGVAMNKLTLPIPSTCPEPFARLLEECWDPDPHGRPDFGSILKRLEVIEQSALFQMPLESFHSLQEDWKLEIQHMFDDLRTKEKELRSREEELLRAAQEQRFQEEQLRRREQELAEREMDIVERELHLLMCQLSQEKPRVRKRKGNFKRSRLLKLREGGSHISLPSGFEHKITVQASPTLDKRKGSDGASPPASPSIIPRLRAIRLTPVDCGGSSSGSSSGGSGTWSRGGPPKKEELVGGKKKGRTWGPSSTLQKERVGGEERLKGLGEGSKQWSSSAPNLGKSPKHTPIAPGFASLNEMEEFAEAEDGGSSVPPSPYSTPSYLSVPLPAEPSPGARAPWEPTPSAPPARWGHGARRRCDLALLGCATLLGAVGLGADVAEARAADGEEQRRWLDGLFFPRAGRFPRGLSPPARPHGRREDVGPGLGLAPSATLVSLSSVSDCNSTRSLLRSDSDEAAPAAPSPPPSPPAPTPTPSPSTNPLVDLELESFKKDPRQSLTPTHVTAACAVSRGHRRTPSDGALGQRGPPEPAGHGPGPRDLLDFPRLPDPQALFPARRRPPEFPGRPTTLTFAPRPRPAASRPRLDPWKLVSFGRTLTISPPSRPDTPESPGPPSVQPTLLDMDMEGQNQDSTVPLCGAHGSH

[14] = target: Serine/threonine-protein kinase DCLK1 (Homo sapiens, UniProt O15075); assay: Inhibition of DCAMKL1 (unknown origin) in presence of ATP by enzymatic assay
[15] = target: Serine/threonine-protein kinase 16 (Homo sapiens) (UniProt O75716); assay: Inhibition of STK16 (unknown origin) assessed as remaining activity at 1 uM by Kinome scan method relative to control
[16] = target: Tyrosine-protein kinase JAK2 (Homo sapiens) (UniProt O60674); assay: Inhibition of JAK2 JH1 domain (unknown origin) assessed as remaining activity at 1 uM by Kinome scan method relative to control
[17] = target: Ribosomal protein S6 kinase alpha-2 (Homo sapiens) (UniProt Q15349); assay: Inhibition of C-terminal kinase domain RSK3 (unknown origin) assessed as remaining activity at 1 uM by Kinome scan method relative to control; how it was run: as §2
[18] = target: Leukocyte tyrosine kinase receptor (Homo sapiens) (UniProt P29376); assay: Inhibition of LTK (unknown origin) assessed as remaining activity at 1 uM by Kinome scan method relative to control
[19] = system: Mus musculus; assay: Anti-colitis activity against DSS-induced mouse assessed as suppression in disease activity index at 1 mg/kg, ip administrated daily for over 1 to 21 days; format: functional, organism-based; conditions: time 1-21 day
How it was run: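 Colitis was induced in wild-type mice with DSS on days 1–7, with vehicle or 1 mg/kg daily (n = 12 per group). Disease activity index (diarrhea, rectal bleeding) was scored daily over days 1–21. Student's t test at each time point.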

[20] = target: Ribosomal protein S6 kinase alpha-3 (Homo sapiens) (UniProt P51812); assay: Inhibition of C-terminal kinase domain RSK2 (unknown origin) assessed as remaining activity at 1 uM by Kinome scan method relative to control; how it was run: as §2
[21] = target: Serine/threonine-protein kinase WNK3 (Homo sapiens) (UniProt Q9BYP7); assay: Inhibition of WNK3 (unknown origin) assessed as remaining activity at 1 uM by Kinome scan method relative to control
[22] = target: Receptor tyrosine-protein kinase erbB-4 (Homo sapiens) (UniProt Q15303); assay: Inhibition of ERBB4 (unknown origin) assessed as remaining activity at 1 uM by Kinome scan method relative to control
[23] = target: Ribosomal protein S6 kinase alpha-4 (Homo sapiens) (UniProt O75676); assay: Inhibition of N-terminal kinase domain RPS6KA4 (unknown origin) assessed as remaining activity at 1 uM by Kinome scan method relative to control
[24] = target: Testis-specific serine/threonine-protein kinase 1 (Homo sapiens) (UniProt Q9BXA7); assay: Inhibition of TSSK1B (unknown origin) assessed as remaining activity at 1 uM by Kinome scan method relative to control
Chain of Testis-specific serine/threonine-protein kinase 1 (Homo sapiens) (Q9BXA7 whole entry): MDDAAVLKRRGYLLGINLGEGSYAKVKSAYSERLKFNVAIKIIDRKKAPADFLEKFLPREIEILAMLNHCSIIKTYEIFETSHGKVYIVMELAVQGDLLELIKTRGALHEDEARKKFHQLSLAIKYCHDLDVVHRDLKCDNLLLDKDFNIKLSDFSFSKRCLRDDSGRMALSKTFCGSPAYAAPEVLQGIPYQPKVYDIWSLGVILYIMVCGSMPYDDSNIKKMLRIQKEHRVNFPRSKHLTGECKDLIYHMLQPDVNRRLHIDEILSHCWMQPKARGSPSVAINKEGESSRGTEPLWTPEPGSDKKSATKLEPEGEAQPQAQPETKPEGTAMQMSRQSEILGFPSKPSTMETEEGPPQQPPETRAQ

[25] = target: Serine/threonine-protein kinase ULK2 (Homo sapiens) (UniProt Q8IYT8); assay: Inhibition of ULK2 (unknown origin) assessed as remaining activity at 1 uM by Kinome scan method relative to control
[26] = target: Vascular endothelial growth factor receptor 1 (Homo sapiens) (UniProt P17948); assay: Inhibition of FLT1 (unknown origin) assessed as remaining activity at 1 uM by Kinome scan method relative to control
Chain of Vascular endothelial growth factor receptor 1 (Homo sapiens) (P17948 whole entry): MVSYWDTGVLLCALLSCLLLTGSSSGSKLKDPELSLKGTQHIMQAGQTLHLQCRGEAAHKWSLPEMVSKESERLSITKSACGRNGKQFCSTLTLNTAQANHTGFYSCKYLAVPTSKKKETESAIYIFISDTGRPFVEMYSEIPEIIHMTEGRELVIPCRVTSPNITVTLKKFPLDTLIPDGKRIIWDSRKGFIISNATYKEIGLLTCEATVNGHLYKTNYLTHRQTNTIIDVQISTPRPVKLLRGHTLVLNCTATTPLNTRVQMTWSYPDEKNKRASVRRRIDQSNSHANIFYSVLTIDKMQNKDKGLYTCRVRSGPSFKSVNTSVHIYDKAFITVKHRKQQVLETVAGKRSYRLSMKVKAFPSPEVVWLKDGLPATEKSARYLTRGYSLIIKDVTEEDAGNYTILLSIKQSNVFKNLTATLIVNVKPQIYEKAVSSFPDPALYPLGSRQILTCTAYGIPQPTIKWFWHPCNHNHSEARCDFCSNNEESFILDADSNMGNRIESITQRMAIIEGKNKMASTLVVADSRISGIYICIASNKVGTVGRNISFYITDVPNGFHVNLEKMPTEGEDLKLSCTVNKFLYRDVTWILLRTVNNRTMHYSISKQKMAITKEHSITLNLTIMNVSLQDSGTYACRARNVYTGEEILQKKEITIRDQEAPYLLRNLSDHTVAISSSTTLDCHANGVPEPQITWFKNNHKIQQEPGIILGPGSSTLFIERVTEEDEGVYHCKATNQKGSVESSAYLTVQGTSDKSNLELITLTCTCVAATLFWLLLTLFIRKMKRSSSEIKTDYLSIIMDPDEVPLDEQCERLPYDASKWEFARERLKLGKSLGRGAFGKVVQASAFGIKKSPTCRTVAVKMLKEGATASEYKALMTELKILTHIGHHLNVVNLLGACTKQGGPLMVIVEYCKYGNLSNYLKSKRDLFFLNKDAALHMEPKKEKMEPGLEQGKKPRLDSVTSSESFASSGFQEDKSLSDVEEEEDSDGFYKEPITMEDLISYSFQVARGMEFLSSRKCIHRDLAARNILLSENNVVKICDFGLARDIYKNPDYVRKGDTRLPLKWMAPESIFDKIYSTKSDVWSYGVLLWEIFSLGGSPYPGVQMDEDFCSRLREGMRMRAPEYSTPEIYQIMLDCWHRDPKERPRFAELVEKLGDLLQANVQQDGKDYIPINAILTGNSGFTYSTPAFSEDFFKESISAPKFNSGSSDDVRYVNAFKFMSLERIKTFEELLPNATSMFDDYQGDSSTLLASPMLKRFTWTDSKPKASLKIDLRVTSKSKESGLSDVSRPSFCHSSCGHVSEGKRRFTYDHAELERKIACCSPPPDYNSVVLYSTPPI

[27] = target: Homeodomain-interacting protein kinase 1 (Homo sapiens) (UniProt Q86Z02); assay: Inhibition of HIPK1 (unknown origin) assessed as remaining activity at 1 uM by Kinome scan method relative to control
Chain of Homeodomain-interacting protein kinase 1 (Homo sapiens) (Q86Z02 whole entry, looked up): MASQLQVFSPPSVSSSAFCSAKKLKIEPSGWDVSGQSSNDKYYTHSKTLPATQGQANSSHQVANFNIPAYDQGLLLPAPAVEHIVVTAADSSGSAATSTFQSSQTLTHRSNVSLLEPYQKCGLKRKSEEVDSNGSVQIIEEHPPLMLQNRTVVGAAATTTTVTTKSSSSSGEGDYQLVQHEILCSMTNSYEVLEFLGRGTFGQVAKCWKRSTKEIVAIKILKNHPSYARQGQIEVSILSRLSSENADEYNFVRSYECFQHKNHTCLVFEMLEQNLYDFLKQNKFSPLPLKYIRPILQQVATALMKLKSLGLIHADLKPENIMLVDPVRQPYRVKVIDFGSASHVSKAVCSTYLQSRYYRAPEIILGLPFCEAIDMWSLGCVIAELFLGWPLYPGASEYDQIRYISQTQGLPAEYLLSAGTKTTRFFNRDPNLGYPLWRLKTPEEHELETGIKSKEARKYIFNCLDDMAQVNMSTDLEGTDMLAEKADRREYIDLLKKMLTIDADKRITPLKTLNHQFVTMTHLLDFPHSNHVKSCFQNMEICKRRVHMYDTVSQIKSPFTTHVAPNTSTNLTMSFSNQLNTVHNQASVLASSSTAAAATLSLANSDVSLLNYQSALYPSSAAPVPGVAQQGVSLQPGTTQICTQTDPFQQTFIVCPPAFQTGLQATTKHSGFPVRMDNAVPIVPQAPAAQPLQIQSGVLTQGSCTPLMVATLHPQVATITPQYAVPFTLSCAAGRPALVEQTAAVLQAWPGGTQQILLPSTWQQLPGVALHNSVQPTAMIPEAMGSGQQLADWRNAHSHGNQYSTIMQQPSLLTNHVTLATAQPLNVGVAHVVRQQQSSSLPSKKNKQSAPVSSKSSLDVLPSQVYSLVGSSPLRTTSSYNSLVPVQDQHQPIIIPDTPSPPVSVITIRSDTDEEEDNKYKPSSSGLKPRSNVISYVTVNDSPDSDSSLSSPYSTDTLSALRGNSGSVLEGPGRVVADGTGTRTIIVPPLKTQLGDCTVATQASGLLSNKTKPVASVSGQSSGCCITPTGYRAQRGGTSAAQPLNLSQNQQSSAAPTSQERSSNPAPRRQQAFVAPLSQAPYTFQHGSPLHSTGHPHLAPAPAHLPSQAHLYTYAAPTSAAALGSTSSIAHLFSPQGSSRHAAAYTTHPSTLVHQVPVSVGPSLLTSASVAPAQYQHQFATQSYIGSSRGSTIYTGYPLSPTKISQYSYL

[28] = system: Receptor-type tyrosine-protein kinase FLT3 (Homo sapiens), P36888 [R834Q]; assay: Inhibition of FLT3 R834Q mutant (unknown origin) assessed as remaining activity at 1 uM by Kinome scan method relative to control

Chain of Cyclin-dependent kinase-like 3 (Homo sapiens) (Q8IVW4 whole entry, looked up): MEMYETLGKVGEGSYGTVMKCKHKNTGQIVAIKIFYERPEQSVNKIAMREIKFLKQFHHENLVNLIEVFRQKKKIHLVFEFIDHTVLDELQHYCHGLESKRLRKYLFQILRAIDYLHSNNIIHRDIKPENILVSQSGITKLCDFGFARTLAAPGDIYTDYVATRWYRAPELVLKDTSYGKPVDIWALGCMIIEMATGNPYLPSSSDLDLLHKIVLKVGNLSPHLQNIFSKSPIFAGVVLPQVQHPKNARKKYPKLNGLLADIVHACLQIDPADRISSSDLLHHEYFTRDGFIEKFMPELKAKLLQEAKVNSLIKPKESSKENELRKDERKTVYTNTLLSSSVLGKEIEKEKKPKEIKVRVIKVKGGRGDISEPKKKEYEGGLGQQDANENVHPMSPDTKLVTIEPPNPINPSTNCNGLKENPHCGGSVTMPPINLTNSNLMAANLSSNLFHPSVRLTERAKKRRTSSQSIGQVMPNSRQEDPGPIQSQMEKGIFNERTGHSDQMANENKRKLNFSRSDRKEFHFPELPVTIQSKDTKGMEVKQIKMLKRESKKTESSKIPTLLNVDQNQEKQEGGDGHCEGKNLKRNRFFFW

Q: Which Activity [1] does the source give for `CN1C(=O)c2sccc2N(C)c2nc(Nc3ccc(S(N)(=O)=O)cc3)ncc21` here?
A: 91%

Q: What about the IC50 [2] of the same molecule?
A: 134 nM

Q: And the Activity [3]?
A: 88%

Q: What about the IC50 [4] of the same molecule?
A: 1.9 nM

Q: What about the inhibition [5] of the same molecule?
A: Active

Q: And the Activity [6]?
A: 48%

Q: And the Activity [7]?
A: 97%

Q: What about the Activity [8] of the same molecule?
A: 100%

Q: What about the Activity [9] of the same molecule?
A: 57%

Q: And the Activity [10]?
A: 71%

Q: And the Activity [11]?
A: 23%

Q: What about the Activity [12] of the same molecule?
A: 94%

Q: What about the Activity [13] of the same molecule?
A: 77%

Q: And the IC50 [14]?
A: 27.9 nM

Q: What about the Activity [15] of the same molecule?
A: 50%

Q: And the Activity [16]?
A: 15%

Q: What about the Activity [17] of the same molecule?
A: 92%

Q: What about the Activity [18] of the same molecule?
A: 100%

Q: What about the Activity [19] of the same molecule?
A: Active

Q: And the Activity [20]?
A: 66%

Q: What about the Activity [21] of the same molecule?
A: 71%

Q: And the Activity [22]?
A: 79%

Q: What about the Activity [23] of the same molecule?
A: 81%

Q: What about the Activity [24] of the same molecule?
A: 100%

Q: What about the Activity [25] of the same molecule?
A: 4.8%

Q: What about the Activity [26] of the same molecule?
A: 84%

Q: What about the Activity [27] of the same molecule?
A: 91%

Q: And the Activity [28]?
A: 91%

From ChEMBL document CHEMBL5705905, “Pharmacological targeting of kinases MST1 and MST2 augments tissue repair and regeneration” (Sci Transl Med, 2016)
